RAD54 inh: blocks human RAD54 Holliday junction branch migration; inhibition, % at 10.4 µM; Q92698; 0.14% of 360,000 active; AID 602329; FAM/BHQ fluorescence;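 active = mean normalized replicate activity at least 40 and at least half of replicates scoring 40 or more; inconclusive = only one of the two criteria met; inactive = mean below 40 and under half of replicates reaching 40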;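 also: inhibitors cause a drop in the FAM fluorescence signal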
Target sequence (Q92698 whole entry, looked up): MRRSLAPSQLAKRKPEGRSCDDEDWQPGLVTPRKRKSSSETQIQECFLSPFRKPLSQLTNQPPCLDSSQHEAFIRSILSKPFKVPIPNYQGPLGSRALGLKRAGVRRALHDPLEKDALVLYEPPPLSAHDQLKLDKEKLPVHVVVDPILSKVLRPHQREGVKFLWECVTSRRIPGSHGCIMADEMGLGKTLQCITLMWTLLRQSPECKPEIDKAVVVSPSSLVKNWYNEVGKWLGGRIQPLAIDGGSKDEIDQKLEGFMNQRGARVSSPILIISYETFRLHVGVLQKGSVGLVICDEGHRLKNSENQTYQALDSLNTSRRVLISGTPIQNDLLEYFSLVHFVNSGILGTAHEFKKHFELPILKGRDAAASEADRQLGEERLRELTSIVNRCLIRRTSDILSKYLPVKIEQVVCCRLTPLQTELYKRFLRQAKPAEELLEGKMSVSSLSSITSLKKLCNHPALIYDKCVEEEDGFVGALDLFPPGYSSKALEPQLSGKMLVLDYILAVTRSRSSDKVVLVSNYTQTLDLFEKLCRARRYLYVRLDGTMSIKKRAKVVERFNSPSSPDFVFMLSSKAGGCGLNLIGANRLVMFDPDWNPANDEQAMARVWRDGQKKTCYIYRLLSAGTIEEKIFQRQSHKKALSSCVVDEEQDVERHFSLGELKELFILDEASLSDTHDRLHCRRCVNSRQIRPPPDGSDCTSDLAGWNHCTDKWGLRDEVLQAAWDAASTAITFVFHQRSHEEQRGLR
NSD2 HMT inh: inhibitors of human histone methyltransferase NSD2 | O96028 | NSD2 peptide methylation, AlphaScreen, 120 min | inhibition, % at 12.5 µM | 0.54% of 310,000 active; in the data active = inhibition above about 50%
FN deposit inh: fibronectin deposition inhibition; AH1F fibroblasts, Alexa488-fibronectin deposition fluorescence, overnight; inhibition, % at 12.6 µM; 0.086% of 350,000 active; AID 743247;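 active = mean inhibition across replicates of 30% or more, regardless of how many single replicates reach that level; inconclusive = mean under 30% yet at least half of replicates reach 30%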
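Schedule: 1 h cell adhesion before compound, then overnight fibronectin incubation; test system: AH1F fibroblast monolayer depositing Alexa488-labelled fibronectin into matrix; quantity: 10000 AH1F cells per well; probe or stimulus: fluorescent fibronectin at 24 nM final; signal: fluorescence, ex 485 nm, em 525 nm; evaluation: percent inhibition as loss of matrix-bound fibronectin fluorescence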
RAD52 anneal inh: RAD52 (human) annealing inhibition | P43351 | recombinant RAD52 DNA annealing, FRET fluorescence | inhibition, % at 18.7 µM | 0.46% of 360,000 active | AID 651710;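 active = every replicate showing at least 50% inhibition; inconclusive = mean inhibition at least 50% but not in every replicate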
AF4-AF9 inh: inhibitors of human MLL-AF4/AF9 interaction; P42568; AlphaScreen, biotin-AF4 peptide binding to FLAG-AF9; inhibition, % at 10 µM; 0.47% of 350,000 active; AID 651704;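 active = every replicate reaching a set inhibition limit, whatever the replicate mean, cut at about 25% in these data; inconclusive = mean inhibition reaches that limit but some replicates miss it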
Glyco luc inh: blocks N-linked glycosylation in D54 reporter cells. D54 ERlucT glycosylation luciferase reporter, 24 h; percent of 100 nM tunicamycin response. reporter increase, % at 12.5 µM. 0.23% of 360,000 active;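 active = mean luciferase reporter signal, scaled so untreated is 0 and the glycosylation-blocking control 100, at or above a set limit in every replicate; inconclusive = mean reaches the limit but not every replicate does; inactive = mean below the limit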;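 also: luciferase carries N-glycosylation sites so blocking glycosylation raises the light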
RAD52 DNA ctr: binds DNA, flagging false RAD52 inhibitor hits; shares compounds with RAD52 anneal inh; Salmon sperm DNA/acridine orange FP displacement, DNA binding; AC50, µM; 8% of 1,000 active; AID 652128;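 active = fitted half-maximal concentration for signal loss at or below twice the highest dose tested, in every separate run, actives reach about 64 µM in these data; inconclusive = runs disagree, or flat partial signal loss, or poor fit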
A number is an active result; n = inactive; u = inconclusive; x = no result given; ! = not active in a repeat. Hits are enriched below; roughly 1.2% of the tested compounds scored in any of these assays.

SMILES	RAD54 inh	NSD2 HMT inh	FN deposit inh	RAD52 anneal inh	AF4-AF9 inh	Glyco luc inh	RAD52 DNA ctr
CO[C@H]1CN(C)C(=O)c2cc(NS(=O)(=O)c3ccc(C)cc3)ccc2OC[C@H](C)N(C)C[C@@H]1C	n	x	n	n	n	x	x
COc1ccc(-c2nc3c(C(=O)NCCN(C)C)cccc3c3ccccc23)cc1	x	n	n	100.5	n	36.6	u
CC1(C)Nc2cccc3cccc(c23)N1	n	n	n	65.4	n	n	n
COc1ccc(CN(C)C[C@H]2OCCCC[C@@H](C)Oc3ccc(NC(=O)c4ccccc4)cc3C(=O)N([C@@H](C)CO)C[C@@H]2C)cc1	n	x	x	n	n	x	x
CCOCCCn1c(C)nc2c[n+](CC(=O)c3ccc4ccccc4c3)cc(Br)c21	n	n	n	64.4	n	n	n
C[C@@H]1CCCCO[C@@H](CN(C)Cc2ccc(C(=O)O)cc2)[C@H](C)CN([C@@H](C)CO)C(=O)c2cc(N(C)C)ccc2O1	n	x	n	n	n	x	x
CCOC(=O)N1CCN(C(=O)c2ccc(CNS(=O)(=O)c3ccc(C)cc3)cc2)CC1	n	x	n	x	x	n	x
COc1ccc(C(=O)NCCN(C)C)c2nc3ccccc3cc12	x	n	n	90.6	n	54.3	24.9µM
COc1ccc(NC(=O)COC(=O)c2n[nH]c3ccccc23)cc1	x	n	x	x	x	x	x
C#CCOCCOCCOCCNc1nc(N2CCN(C(=O)[C@H](CO)n3cc([C@@H](N)C(C)C)nn3)CC2)nc(N2CCN(C(=O)[C@H](CCCCN)n3cc([C@@H](N)[C@H](C)CC)nn3)CC2)n1	n	x	n	60.9	41.8	n	n
O=C(O)c1cc(-n2nnnc2SCc2ccc([N+](=O)[O-])cc2)ccc1Cl	n	n	n	105.0	n	n	n
C#CCOCCOCCOCCNc1nc(N2CCN(C(=O)Cn3cc(CCCN=C(N)N)nn3)CC2)nc(N2CCN(C(=O)[C@H](CCCCN)n3cc(CCCC)nn3)CC2)n1	n	x	n	51.1	n	n	n
CCN(CC)CCNC(=O)c1cc2c(-c3cccc(OC)c3)nn(C)c2s1	x	n	n	68.5	n	n	n
C[C@@H]1CN([C@H](C)CO)C(=O)c2cc(NC(=O)Cc3cn(C)c4ccccc34)ccc2O[C@H]1CN(C)S(=O)(=O)c1ccc(Cl)cc1	n	x	x	n	n	x	x
CN(C)CCNC(=O)c1cccc2[nH]c(-c3ccncc3)nc12	x	x	n	50.4	n	68.0	51.8µM
COc1cc2c3c(cccc3c1)C(=O)N(CCN1CCCC1)C2=O	105.5	x	n	71.1	n	n	31.2µM
C#CCOCCOCCOCCNc1nc(N2CCN(C(=O)[C@H](CCCCN)n3cc(CN)nn3)CC2)nc(N2CCN(C(=O)[C@H](CCC(=O)O)n3cc([C@@H](N)CCCCN)nn3)CC2)n1	n	x	n	61.3	73.8	n	n
CCOc1ccc(Nc2cc(C)c3ccccc3n2)cc1	n	n	n	n	n	n	x
COc1nc(N=C(N)N)nc2ccc(C)cc12	x	n	n	79.2	n	x	n
CC(=O)N(C)C[C@H]1Oc2ncc(-c3cccc(C#N)c3)cc2C(=O)N([C@@H](C)CO)C[C@H]1C	n	x	n	n	n	x	x
COc1ccc(OCC(O)CN2CCC(CN3C(=O)c4cccc5cccc(c45)C3=O)CC2)cc1 (centres undefined)	x	n	n	96.0	n	n	n
CC[C@H](C)Cc1cn([C@@H](CCCCN)C(=O)NCCCCCCCCCCC(=O)N2CCNCC2)nn1	n	x	n	76.9	u	n	n
COC(=O)C[C@@H]1CC[C@@H]2[C@@H](COc3ccc(NC(=O)NCc4ccccc4)cc3C(=O)N2C)O1	n	x	n	x	x	x	x
C[C@H]1CN([C@@H](C)CO)C(=O)c2cccc(NS(=O)(=O)c3ccc(F)cc3)c2O[C@@H]1CN(C)S(=O)(=O)c1cn(C)cn1	n	x	x	n	n	x	x
NCCCCCc1cn([C@@H](CCC(=O)O)C(=O)NCCCCCCCCCCC(=O)N2CCNCC2)nn1	n	x	n	n	n	n	x
SMILES	RAD54 inh	NSD2 HMT inh	FN deposit inh	RAD52 anneal inh	AF4-AF9 inh	Glyco luc inh	RAD52 DNA ctr
O=C(/C(=C/c1ccc(Cl)cc1)c1nc2ccccc2[nH]1)c1cccs1	x	x	x	x	x	n	x
O=C(Nc1ccccc1F)N1C[C@@H]2[C@H](c3ccccc31)[C@H](CO)N2C(=O)Cc1ccccc1	n	x	x	n	n	x	x
Cc1ccc(S(=O)(=O)Nc2ccccn2)c(C)c1	n	n	n	n	n	n	x
CN(C)CCCN1C(=O)c2cc3ccccc3cc2C1=O	n	n	n	n	n	n	x
C#CCOCCOCCOCCNc1nc(N2CCN(C(=O)CCCCCCCCCCNC(=O)[C@H](CCCCN)n3cc(CCO)nn3)CC2)nc(N2CCN(C(=O)CCCCCCCCCCNC(=O)[C@H](CCCCN)n3cc(CCCC(=O)O)nn3)CC2)n1	n	x	n	52.5	55.4	n	n
COc1ccc2c3c([nH]c2c1)[C@@H](CO)N(C(C)=O)CC31CCN(S(=O)(=O)c2cccs2)CC1	x	x	x	n	n	x	x
O=C(O)C[C@H]1C[C@@H]2c3cc(NC(=O)Nc4ccc(F)cc4)ccc3O[C@@H]2[C@@H](CO)O1	n	x	n	n	n	x	x
C[C@@H]1CN([C@H](C)CO)C(=O)c2cc(C#Cc3ccccn3)cnc2O[C@H]1CN(C)Cc1ccncc1	n	x	n	n	n	x	x
CCCNC(=O)C[C@@H]1C[C@H]2c3cc(NC(=O)c4cccnc4)ccc3O[C@H]2[C@@H](CO)O1	n	x	n	x	x	x	x
C[C@H](CO)N1C[C@H](C)[C@@H](CN(C)Cc2ccc(C(F)(F)F)cc2)OCCCC[C@H](C)Oc2ccc(N(C)C)cc2C1=O	n	x	x	n	n	x	x
C[C@H]1CN(C)C(=O)Cc2cc(N)ccc2O[C@@H]1CN(C)C(=O)OC(C)(C)C	x	x	n	x	x	x	x
CN1CCN(c2ccc(C(CC(N)=O)NC(=O)Cc3cccc4ccccc34)cc2[N+](=O)[O-])CC1 (centres undefined)	n	x	n	55.9	n	n	u
COC(=O)[C@@H]1[C@@H](CO)[C@@H]2Cn3c(ccc(C4=CCCC4)c3=O)[C@@H]2N1C(=O)C1CCCC1	n	x	n	n	n	x	x
Cc1noc(C)c1S(=O)(=O)Nc1ccc2c(c1)CC(=O)N([C@H](C)CO)C[C@@H](C)[C@H](CN(C)Cc1ccc(C(=O)O)cc1)O2	n	x	x	n	n	x	x
C#CCOCCOCCOCCNc1nc(N2CCN(C(=O)C([C@@H](C)O)n3cc([C@@H](N)CCCCN)nn3)CC2)nc(N2CCN(C(=O)[C@H](CCCCN)n3cc([C@@H](N)[C@H](C)CC)nn3)CC2)n1 (some centres undefined)	n	x	n	72.5	59.3	n	n
C=CC(=O)Nc1cccc(Oc2nc(Nc3ccc(N4CCN(C)CC4)cc3OC)ncc2Cl)c1	x	x	n	94.6	63.0	x	n
C=CC(=O)Nc1cccc(Oc2cc(Cl)nc3[nH]ccc23)c1	n	x	n	n	x	n	x
COc1cc2c(cc1OC)CN1CCc3cc(OC)c(OC)cc3C1C2 (centres undefined)	84.5	x	x	73.8	n	n	n
C[C@H]1CN([C@@H](C)CO)C(=O)c2cc(-c3ccncc3)cnc2O[C@H]1CN(C)C(=O)c1ccncc1	n	x	x	n	n	x	x
CCCCCCCCCCCC1N=C(N)NC(CCCO)=C1C(=O)OC (centres undefined)	x	n	n	88.2	n	n	u
Cc1ccc2c(c1)c1c3n2CCN(CC(O)CNC(C)C)C3CCC1 (centres undefined)	u	n	n	82.4	n	n	n
C#CCOCCOCCOCCNc1nc(N2CCN(C(=O)[C@H]([C@@H](C)CC)n3cc([C@@H](N)CO)nn3)CC2)nc(N2CCN(C(=O)[C@H](CCCCN)n3cc([C@@H](N)CO)nn3)CC2)n1	n	x	n	n	n	n	x
COc1ccc2c3c(n(C)c2c1)[C@H](CO)N(C(=O)NC(C)C)CC31CCN(CC2CCCCC2)CC1	x	x	x	n	n	x	x
COc1cccc(OCC(O)CN2CCN(CCN3C(=O)c4cccc5cccc(c45)C3=O)CC2)c1 (centres undefined)	x	n	n	90.7	n	34.3	u
Oc1ccc(C2CNCCc3c2cc(O)c(O)c3Cl)cc1 (centres undefined)	n	x	n	51.8!	n	n	n

High-throughput results: PubChem BioAssay, Broad Institute
